ChEMBL document CHEMBL1143613, “Neurosteroid analogues. 10. The effect of methyl group substitution at the C-6 and C-7 positions on the GABA modulatory and anesthetic actions of (3alpha,5alpha)- and (3alpha,5beta)-3-hydroxypregnan-20-one” (J Med Chem, 2005)

Legend:
[1] = Dose required for measuring the loss of righting reflex (LRR) in Xenopus laevis tadpoles; assay type: functional
Outline: (§1)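 Xenopus laevis tadpoles scored for loss of swimming (LSR) or righting (LRR) response. 10 animals were used at each of five or more concentrations. Error given as standard error of the mean.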

[2] = target: T1, GABA-A receptor; alpha-1/beta-2/gamma-2 (Rattus norvegicus) (UniProt P18508+P62813+P63138); test: Ratio of currents mediated by rat Alpha-1-beta-2-gamma-2L GABA-A receptor expressed in Xenopus oocytes at 10 uM in presence of 2 uM GABA; assay type: cell-based; details: Oocyte
Outline: (§2)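 Rat α1β2γ2L GABAA receptors expressed in Xenopus oocytes. Test compound at 0.1, 1 or 10 µM was co-applied with 2 µM GABA, the control GABA concentration. The value is the ratio of current with compound to current without it. At least four oocytes per concentration, with standard error of the mean.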

[3] = Dose required for measuring loss of swimming reflex (LSR) in Xenopus laevis tadpoles; assay type: functional; outline: as §1
[4] = target: T1, GABA-A receptor; alpha-1/beta-2/gamma-2 (Rattus norvegicus); test: Ratio of currents mediated by rat Alpha-1-beta-2-gamma-2L GABA-A receptor expressed in Xenopus oocytes at 0.1 uM in presence of 2 uM GABA; assay type: cell-based; details: Oocyte; outline: as §2
[5] = target: T1, GABA-A receptor; alpha-1/beta-2/gamma-2 (Rattus norvegicus); test: Ratio of currents mediated by rat Alpha-1-beta-2-gamma-2L GABA-A receptor expressed in Xenopus oocytes at 10 uM in the absence of GABA; assay type: cell-based; details: Oocyte
Outline: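 Direct gating on rat α1β2γ2L GABAA receptors in Xenopus oocytes. Compound at 10 µM was applied with no GABA. The value is the compound-only current divided by the current from 2 µM GABA alone. At least four oocytes, with standard error of the mean.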

[6] = target: T1, GABA-A receptor; alpha-1/beta-2/gamma-2 (Rattus norvegicus); test: Ratio of currents mediated by rat Alpha-1-beta-2-gamma-2L GABA-A receptor expressed in Xenopus oocytes at 1.0 uM in presence of 2 uM GABA; assay type: cell-based; details: Oocyte; outline: as §2
[7] = target: GABA-A receptor; anion channel; test: Displacement of [35S]TBPS from picrotoxin site of GABA-A receptor of rat brain membranes; assay type: cell membranes, Membrane

**Q.** With `CC(=O)[C@H]1CC[C@H]2[C@@H]3CC[C@H]4C[C@H](O)CC[C@]4(C)[C@H]3CC[C@]12C` as the compound, how does the ED50 [1] read?
**A.** 0.42 µM

**Q.** What about the Ratio [2] of the same compound?
**A.** 9.65

**Q.** And the ED50 [3]?
**A.** 5.5 µM

**Q.** What about the Ratio [4] of the same compound?
**A.** 1.26

**Q.** And the Ratio [5]?
**A.** 0.37

**Q.** And the Ratio [6]?
**A.** 3.89

**Q.** With `CC(=O)[C@H]1CC[C@H]2[C@@H]3[C@H](C)C[C@@H]4C[C@H](O)CC[C@]4(C)[C@H]3CC[C@]12C` as the compound, how does the ED50 [1] read?
**A.** 1.67 µM

**Q.** And the ED50 [3]?
**A.** 5.5 µM

**Q.** And the IC50 [7]?
**A.** 1040 nM

**Q.** What does the source list for `CC(=O)[C@H]1CC[C@H]2[C@@H]3C[C@H](C)[C@@H]4C[C@H](O)CC[C@]4(C)[C@H]3CC[C@]12C`?
**A.** ED50 [1]: 2.66 µM; Ratio [2]: 2.51; ED50 [3]: 5.5 µM; Ratio [4]: 0.96; Ratio [5]: 0.15; Ratio [6]: 1.02; IC50 [7]: 3080 nM

**Q.** Which ED50 [1] does the source give for `CC(=O)[C@H]1CC[C@H]2[C@@H]3[C@H](C)C[C@H]4C[C@H](O)CC[C@]4(C)[C@H]3CC[C@]12C` here?
**A.** 2.68 µM

**Q.** What about the ED50 [3] of the same compound?
**A.** 5.5 µM

**Q.** And the IC50 [7]?
**A.** 5990 nM

**Q.** What does the source list for `CC(=O)[C@H]1CC[C@H]2[C@@H]3C[C@@H](C)[C@@H]4C[C@H](O)CC[C@]4(C)[C@H]3CC[C@]12C`?
**A.** ED50 [1]: 0.4 µM; Ratio [2]: 22.5; ED50 [3]: 0.55 µM; Ratio [4]: 1.48; Ratio [5]: 0.62; Ratio [6]: 4.36; IC50 [7]: 45 nM

**Q.** What does the source list for `CC(=O)[C@H]1CC[C@H]2[C@@H]3C[C@H](C)[C@H]4C[C@H](O)CC[C@]4(C)[C@H]3CC[C@]12C`?
**A.** ED50 [1]: 1.4 µM; Ratio [2]: 3.24; ED50 [3]: 8.9 µM; Ratio [4]: 1.01; Ratio [5]: 0.06; Ratio [6]: 1.17; IC50 [7]: 2940 nM

**Q.** For `CC(=O)[C@H]1CC[C@H]2[C@@H]3[C@H](C)C[C@@H]4C[C@@H](O)CC[C@]4(C)[C@H]3CC[C@]12C`, which ED50 [1] is on record?
**A.** 1.25 µM

**Q.** And the ED50 [3]?
**A.** 10 µM

**Q.** What about the IC50 [7] of the same compound?
**A.** 10800 nM

**Q.** With `CC(=O)[C@H]1CC[C@H]2[C@@H]3[C@@H](C)C[C@H]4C[C@H](O)CC[C@]4(C)[C@H]3CC[C@]12C` as the compound, how does the ED50 [1] read?
**A.** 1.34 µM

**Q.** What about the ED50 [3] of the same compound?
**A.** 5.5 µM

**Q.** What about the IC50 [7] of the same compound?
**A.** 1240 nM

**Q.** Which ED50 [1] does the source give for `CC(=O)[C@H]1CC[C@H]2[C@@H]3[C@@H](C)C[C@@H]4C[C@H](O)CC[C@]4(C)[C@H]3CC[C@]12C` here?
**A.** 1.36 µM

**Q.** And the ED50 [3]?
**A.** 5.5 µM

**Q.** And the IC50 [7]?
**A.** 1240 nM

**Q.** With `CC(=O)[C@H]1CC[C@H]2[C@@H]3C[C@@H](C)[C@H]4C[C@H](O)CC[C@]4(C)[C@H]3CC[C@]12C` as the compound, how does the ED50 [1] read?
**A.** 0.51 µM

**Q.** What about the Ratio [2] of the same compound?
**A.** 10

**Q.** What about the ED50 [3] of the same compound?
**A.** 1.05 µM

**Q.** What about the Ratio [4] of the same compound?
**A.** 2.5

**Q.** And the Ratio [5]?
**A.** 0.59

**Q.** What about the Ratio [6] of the same compound?
**A.** 7.7

**Q.** What about the IC50 [7] of the same compound?
**A.** 5.7 nM

**Q.** What does the source list for `CC(=O)[C@H]1CC[C@H]2[C@@H]3[C@H](C)C[C@H]4C[C@@H](O)CC[C@]4(C)[C@H]3CC[C@]12C`?
**A.** ED50 [1]: 1.63 µM; ED50 [3]: 5.5 µM

**Q.** Which results are given for `CC(=O)[C@H]1CC[C@H]2[C@@H]3CC[C@@H]4C[C@H](O)CC[C@]4(C)[C@H]3CC[C@]12C`?
**A.** ED50 [1]: 0.06 µM; Ratio [2]: 9.77; ED50 [3]: 0.3 µM; Ratio [4]: 1.2; Ratio [5]: 0.06; Ratio [6]: 2.82
